Data taken from ChEMBL document CHEMBL1140478, “Preparation and antitubercular activities of alkylated amino alcohols and their glycosylated derivatives” (Bioorg Med Chem, 2007).

Legend:
[1] = tested on: Mycobacterium tuberculosis; assay: Antimycobacterial activity against Mycobacterium tuberculosis H37Rv by microplate alamar blue assay; assay type: functional
In short: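 M. tuberculosis H37Rv (ATCC 27294) exposed to decreasing compound concentrations in Middlebrook 7H9 medium. Growth read by Microplate Alamar Blue Assay. MIC taken as the lowest concentration that […]. Values are means of three separate experiments. Rifampicin at 1.0 µg/mL served as internal control.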

[2] = Cell proliferation of mouse […] cells at 0.05 ug/mL by MTT assay; assay type: ADME, cell-based, J774.A1; settings: J774A.1 cells, read-out: Activity
In short: (§1)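 Supernatants removed, cells given supplemented RPMI plus MTT (5 mg/mL) for 4 h at 37 °C, 5% CO2. Reaction stopped with acidic isopropanol (HCl), 10 min at room temperature, OD read at 570 nm. Proliferation and cytotoxicity calculated by formulae.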

[3] = Cell proliferation of mouse […] cells at 0.5 ug/mL by MTT assay; assay type: ADME, cell-based, J774.A1; settings: J774A.1 cells, read-out: Activity; in short: as §1
[4] = tested on: J774.A1; assay: Cytotoxicity against mouse […] cells at 0.5 ug/mL by MTT assay; assay type: cell-based; in short: as §1
[5] = tested on: J774.A1; assay: Cytotoxicity against mouse […] cells at 0.005 ug/mL by MTT assay; assay type: cell-based; in short: as §1
[6] = Cell proliferation of mouse […] cells at 0.005 ug/mL by MTT assay; assay type: ADME, cell-based, J774.A1; settings: J774A.1 cells, read-out: Activity; in short: as §1
[7] = tested on: J774.A1; assay: Cytotoxicity against mouse […] cells at 0.05 ug/mL by MTT assay; assay type: cell-based; in short: as §1

Compound | MIC [1] | viability at 0.05 ug/mL [2] [%] | viability at 0.5 ug/mL [3] [%] | Activity [4] | Activity [5] | viability at 0.005 ug/mL [6] [%] | Activity [7]
CC[C@@H](CO)NCCN[C@@H](CC)CO [ETHAMBUTOL] | 3.25 µg/mL | – | – | – | – | – | –
CCCCCCCCCCC(O)CN (stereo unspecified) | 15 µM | 112 | 96.4 | 31.1% | Not Active | 110 | Not Active
CCCCC(CC)CNCCO (stereo unspecified) | > 578 µM | – | – | – | – | – | –
CCCCCCCCCCCCCCCCNCCO | 46 µM | – | – | – | – | – | –
NNC(=O)c1ccncc1 [ISONIAZID] | 0.2 µg/mL | – | – | – | – | – | –
CCCCCCCCCCC(O)CNC[C@H]1O[C@@H]2OC(C)(C)O[C@@H]2[C@H]2OC(C)(C)O[C@H]21 (stereo partly specified) | 28 µM | – | – | – | – | – | –
CCCCCCCCNCCO | 578 µM | – | – | – | – | – | –
CCCCC(CC)CN(CCO)C[C@H]1O[C@@H]2OC(C)(C)O[C@@H]2[C@H]2OC(C)(C)O[C@H]21 (stereo partly specified) | > 240 µM | – | – | – | – | – | –
CCCCCCCCCCCCCCCCN(CCO)C[C@H]1O[C@@H]2OC(C)(C)O[C@@H]2[C@H]2OC(C)(C)O[C@H]21 | 11 µM | – | 149 | 17.4% | 10.6% | 104 | 16.3%
CCCCCCCCN(CCO)C[C@H]1O[C@@H]2OC(C)(C)O[C@@H]2[C@H]2OC(C)(C)O[C@H]21 | 241 µM | – | – | – | – | – | –
CCCCCCCCCCCCNCCO | 27 µM | 77.6 | 90.9 | 21.3% | 12.1% | 92.7 | 8.4%
CCCCCCCCCCCCN(CCO)C[C@H]1O[C@@H]2OC(C)(C)O[C@@H]2[C@H]2OC(C)(C)O[C@H]21 | 6 µM | 98.9 | 96.6 | Not Active | Not Active | 98.3 | Not Active
CCCCCCCCCCN(CCO)C[C@H]1O[C@@H]2OC(C)(C)O[C@@H]2[C@H]2OC(C)(C)O[C@H]21 | 225 µM | – | – | – | – | – | –
CCCCCCCCCCCCCCN(CCO)C[C@H]1O[C@@H]2OC(C)(C)O[C@@H]2[C@H]2OC(C)(C)O[C@H]21 | 12 µM | 135 | 118 | Not Active | Not Active | 113 | Not Active
CCCCCCCCCCNCCO | 248 µM | – | – | – | – | – | –
CO[C@H]1/C=C/O[C@@]2(C)Oc3c(C)c(O)c4c(O)c(c(/C=N/N5CCN(C)CC5)c(O)c4c3C2=O)NC(=O)/C(C)=C\C=C\[C@H](C)[C@H](O)[C@@H](C)[C@@H](O)[C@@H](C)[C@H](OC(C)=O)[C@@H]1C [RIFAMPIN] | 1 µg/mL | – | – | – | – | – | –
CCCCCCCCCCCCCCNCCO [MYRALACT] | 51 µM | – | – | – | – | – | –
